Screening data deposited in PubChem BioAssay by The Scripps Research Institute Molecular Screening Center.
Only some compounds are listed: those with a hit (about 3.1% of all), similar ones and a draw of the others.
UHRF1 MBD2 ctr: UHRF1 methylated DNA binding inhibitors, primary screen, counter-screen for MBD2 inhibitor project, biochemical, TR-FRET, human UHRF1, single concentration; E3 ubiquitin-protein ligase UHRF1 (Homo sapiens), Q96T88; UHRF1 binding to methylated oligo; inhibition, % at 4.4 µM; 370,000 tested, 0.75% active; AID 687016, 2013; in the data active = inhibition above about 21%;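 also: UHRF1 SRA domain binding a hemimethylated CpG hairpin DNA probe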
Target sequence (Q96T88 whole entry, looked up, the tested form may be a part): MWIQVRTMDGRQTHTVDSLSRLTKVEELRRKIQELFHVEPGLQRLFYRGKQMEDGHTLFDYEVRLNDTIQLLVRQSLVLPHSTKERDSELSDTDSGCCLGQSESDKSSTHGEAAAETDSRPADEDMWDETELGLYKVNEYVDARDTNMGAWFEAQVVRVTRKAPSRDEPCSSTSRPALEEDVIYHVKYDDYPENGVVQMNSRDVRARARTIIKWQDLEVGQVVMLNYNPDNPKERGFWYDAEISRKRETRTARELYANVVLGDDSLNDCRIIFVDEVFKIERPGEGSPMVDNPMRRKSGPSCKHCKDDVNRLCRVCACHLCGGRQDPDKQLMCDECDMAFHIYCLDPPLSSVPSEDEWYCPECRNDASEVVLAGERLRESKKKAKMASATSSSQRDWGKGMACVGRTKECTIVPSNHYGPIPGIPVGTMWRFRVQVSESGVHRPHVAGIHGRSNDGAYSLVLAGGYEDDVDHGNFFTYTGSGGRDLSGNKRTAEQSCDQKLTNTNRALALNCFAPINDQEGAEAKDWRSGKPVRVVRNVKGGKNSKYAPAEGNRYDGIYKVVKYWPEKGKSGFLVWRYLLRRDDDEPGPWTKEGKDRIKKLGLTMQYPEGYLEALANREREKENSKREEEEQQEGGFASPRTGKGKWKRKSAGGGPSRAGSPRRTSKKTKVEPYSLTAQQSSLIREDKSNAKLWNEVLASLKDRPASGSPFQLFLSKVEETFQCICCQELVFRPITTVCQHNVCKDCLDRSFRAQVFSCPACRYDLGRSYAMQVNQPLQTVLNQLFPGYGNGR
ABHD5-PLIN5 inh: ABHD5-PLIN5 interaction inhibitors, primary screen, cell lysate, split luciferase complementation, luminescence. 360,000 tested, 0.78% active. inhibition, % at 4 µM. Perilipin-5 (Homo sapiens) + 1-acylglycerol-3-phosphate O-acyltransferase ABHD5 (Homo …. Split G. princeps luciferase complementation, 4 h;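 active = inhibition above the mean inhibition across every tested compound plus 3 SD, cut at about 22% in these data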
LEDGF integ inh: blockers of LEDGF/p75-dependent integrase strand transfer – biochemical, TR-FRET, high throughput, primary screen. TR-FRET IN-LEDGF/p75 DNA integration, Eu/Cy5. HIV-1 integrase (with human LEDGF/p75). 370,000 tested, 0.64% active. inhibition, % at 3.7 µM;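 active = inhibition above the screen-wide mean plus 3 SD, cut at about 13% in these data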;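 also: signal is the Cy5 over europium emission ratio at 671 and 618 nm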
RBBP9 inh: human RBBP9 inhibitors, primary screen, biochemical, fluorescence polarization, FP-Rh probe, HTS | Serine hydrolase RBBP9 (Homo sapiens), O75884 | recombinant RBBP9 | inhibition, % at 7.94 µM | 220,000 tested, 0.2% active;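 active = inhibition above the campaign mean of all tested compounds plus 3 SD, cut at about 14% in these data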
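Test system: recombinant human RBBP9. Quantity: 2.5 µM RBBP9 dispensing solution, before mixing. Detection: FP readout at 525/598 nm. Reagent: Serine-hydrolase probe FP-Rh, 375 nM pre-mixing. Measure: % inhibition. Control set: DMSO-treated enzyme wells and wells lacking RBBP9. Buffer or medium: Tris-NaCl-Pluronic buffer, pH 8.0. Times: preincubation 30 min plus labeling 45 min at 25 °C.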
PRMT1 inh: PRMT1 methyltransferase inhibitors, primary screen, biochemical, fluorescence polarization. Protein arginine N-methyltransferase 1 (Homo sapiens), Q99873. recombinant PRMT1, activity-based probe fluorescence polarization. inhibition, % at 2.79 µM. 370,000 tested, 1.3% active. AID 652257, 2013;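 active = inhibition above about 21% made by adding two undisclosed values, limit read from the data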
MBD2 inh: inhibitors of MBD2 binding to methylated DNA, primary screen, biochemical, TR-FRET, DNA-binding domain, human; Methyl-CpG-binding domain protein 2 (Homo sapiens), Q9UBB5; MBD2 binding to methylated oligonucleotide; inhibition, % at 4.4 µM; 370,000 tested, 0.31% active; AID 686964, 2013; in the data active = inhibition above about 13%
IN multimer act: HIV-1 IN multimer formation enhancers, counter-screen for LEDGF/p75 integration inhibitor project, biochemical, TR-FRET; AID 1053131, 2014; activation, % at 7.7 µM; 2,000 tested, 17% active; shares compounds with LEDGF integ inh; TR-FRET HIV-1 integrase multimerization; in the data active = activation above about 8.9%
TRFRET interf: TR-FRET optical interference artefacts, confirmation, artefact control for LEDGF/p75-dependent integration inhibitor project, biochemical, HIV-1 IN multimerization. shares compounds with LEDGF integ inh. TR-FRET optical interference counterscreen. inhibition, % at 7.7 µM. 2,000 tested, under 10 active. AID 1053135, 2014;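 active = inhibition above the mean over all tested compounds plus 3 SD, which no compound reached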
IN-LEDGF confirm: inhibitors of HIV-1 IN-LEDGF/p75 DNA integration, confirmation, biochemical, TR-FRET; TR-FRET LEDGF/p75-dependent HIV-1 integration; shares compounds with LEDGF integ inh; AID 1053136, 2014; inhibition, % at 3.7 µM; 2,000 tested, 36% active; in the data active = inhibition above about 14%
Numbers stand for hits; 0 = inactive; - = no result shown.

SMILES | UHRF1 MBD2 ctr | ABHD5-PLIN5 inh | LEDGF integ inh | RBBP9 inh | PRMT1 inh | MBD2 inh | IN multimer act | TRFRET interf | IN-LEDGF confirm
CCOC(=O)c1ccc(NC(=O)CSCCC(=O)O)cc1 | 0 | 0 | 0 | 0 | 0 | 0 | - | - | -
COc1ccccc1C(=O)Nc1ccc(S(=O)(=O)Nc2nccs2)cc1 | 0 | 0 | 0 | - | 0 | 0 | - | - | -
O=C(CN1CCN(S(=O)(=O)c2ccc(Cl)cc2)CC1)NC1CC1 | 0 | 0 | 34 | - | 0 | 0 | 0 | 0 | 0
C[C@@H]1CCCCO[C@@H](CN(C)C(=O)Nc2ccc(C(F)(F)F)cc2)[C@@H](C)CN([C@H](C)CO)C(=O)c2cc(NS(=O)(=O)c3ccc(Cl)cc3)ccc2O1 | 0 | - | 0 | - | 0 | 0 | - | - | -
Cc1nc2c(O)c3c(c(O)c2nc1C)C1C=CC3CC1 | 0 | 0 | 21 | - | 0 | 0 | 0 | 0 | 0
CC(=O)N(/N=C1\Sc2ccccc2C1=O)c1cccc(C)c1 | 0 | 0 | 22 | 0 | 0 | 0 | 0 | 0 | 51
COC[C@H]1CCCN1c1ccc2c(c1)O[C@H]1CCN(C1)S2(=O)=O | 0 | - | 0 | - | 0 | 0 | - | - | -
COc1cc(C2Nc3ccc4ncccc4c3C3=C2C(=O)CCC3)ccc1O (stereo not drawn) | 0 | 0 | 27.2 | 0 | 0 | 0 | 0 | 0 | 0
COc1ccc2[nH]c3c(c2c1)CCN[C@]31C(=O)N(Cc2cn(Cc3ccccc3)nn2)c2ccccc21 | 0 | - | 0 | - | 0 | 0 | - | - | -
C[C@@H]1C[C@H]2[C@@H](Cc3ccccc3)C(=O)N3[C@H](c4ccccc4)[C@H](C)C[C@H]3[C@@H](Cc3ccccc3)C(=O)N2[C@@H]1c1ccccc1 | 0 | - | 0 | - | 0 | 0 | - | - | -
O=c1cc(-c2ccccc2)oc2cc(O)c(O)c(O)c12 | 0 | 0 | 29.9 | - | 0 | 0 | 0 | 0 | 25.8
O=C(NCc1cccc(Cl)c1)O[C@H]1CC[C@@]23CCCN2C(=O)CCC[C@H]3C1 | 0 | - | 0 | - | 0 | 0 | - | - | -
Cc1cc2c(c(=O)n1Cc1ccccn1)C(C(C)C)C(C#N)=C(N)O2 (stereo not drawn) | 0 | 0 | 17 | 0 | 0 | 0 | 0 | 0 | 0
O=C1C(N2CCOCC2)=C(n2nnc3ccccc32)C(=O)c2ccccc21 | 0 | 0 | 40.0 | 0 | 0 | 0 | 0 | 0 | 45.0
COC(=O)c1ccc(CN2C(=O)NC(CC(C)C)C2=O)cc1 (stereo not drawn) | 25 | 0 | 61 | 0 | 0 | 0 | 0 | 0 | 0
Cc1nnc(N/N=C/c2cc([N+](=O)[O-])c(N3CCC(C)CC3)cc2N2CCC(C)CC2)n1N | 0 | 0 | 52 | 0 | 0 | 0 | 0 | 0 | 0
COc1ccc(N2C[C@@]3(O)CC[C@@H](O)[C@@H](OC)[C@@H]3[C@@](C)(O)[C@@H]2CC=C(C)C)cc1 | 0 | - | 0 | - | 0 | 0 | - | - | -
CN1C(=O)c2ccc(C(=O)NC3CCCCC3)cc2C1=O | 0 | 0 | 0 | 0 | 0 | 0 | - | - | -
CCC(=O)Nc1nc2ccccc2n1Cc1ccc(C)cc1 | 0 | 0 | 14 | 0 | 0 | 0 | 0 | 0 | 0
O=C(CC1CCCC1)N[C@H](C(=O)N1CCC[C@H]1C(=O)NC1CCCC1)c1ccccc1 | 0 | - | 0 | - | 0 | 0 | - | - | -
C=CCc1cc(C=Nc2ccc(N3CCOCC3)cc2)cc(OCC)c1O | 0 | 0 | 25 | - | 0 | 0 | 0 | 0 | 0
COc1cc(-c2nnc(SCC(=O)NN=Cc3c[nH]c4ccccc34)n2-c2ccccc2)cc(OC)c1OC | 0 | - | 0 | - | 0 | 0 | - | - | -
O=C(N[C@H](C(=O)N1CCC[C@H]1C(=O)NC1CCCC1)C1CCCCC1)c1ccco1 | 0 | - | 0 | - | 0 | 0 | - | - | -
COc1ccc(/C(C)=N/NC(=O)Cc2cc(=O)[nH][nH]2)cc1OC | 0 | - | 0 | - | 0 | 0 | - | - | -
Cc1ccn2c(CNCCCn3cccn3)c(C(=O)N3CCCCCC3)nc2c1 | 0 | 0 | 0 | 0 | 0 | 0 | - | - | -
SMILES | UHRF1 MBD2 ctr | ABHD5-PLIN5 inh | LEDGF integ inh | RBBP9 inh | PRMT1 inh | MBD2 inh | IN multimer act | TRFRET interf | IN-LEDGF confirm
CC1CCN(c2c3c(nc4ncnn24)CCCC3)CC1 | 0 | - | 0 | - | 0 | 0 | - | - | -
Cc1ccc(S(=O)(=O)/N=C(/Nc2cccc(O)c2)c2ccccc2)cc1 | 0 | 0 | 37 | - | 0 | 0 | 0 | 0 | 0
COCCn1c(N)c(S(=O)(=O)c2cccs2)c2nc3ccccc3nc21 | 0 | 0 | 14 | 0 | 0 | 0 | 0 | 0 | 0
CN(C)CC(=O)N[C@@H]1C=C[C@@H](CC(=O)NCCN2CCCCC2)O[C@@H]1CO | 0 | 0 | 28 | - | 0 | 0 | 0 | 0 | 0
O=C(/C=C(\Nc1cccc(F)c1)c1ccccc1)c1ccccc1 | 0 | - | 0 | - | 0 | 0 | - | - | -
COc1ccc(N2C(=O)CC(Sc3nc(C)c4c(n3)CCCC4)C2=O)cc1 (stereo not drawn) | 0 | 0 | 0 | 0 | 0 | 0 | - | - | -
O=C(Cc1csc(N2CCOCC2)n1)N/N=C/c1ccc(O)c(O)c1O | 0 | 0 | 55 | 0 | 0 | 0 | 44 | 0 | 60
C/C(=C\C(=O)c1ccccc1)Nc1ccc(N2CCOCC2)cc1 | 0 | 0 | 21.8 | 0 | 0 | 0 | 0 | 0 | 0
COc1ccc(OC)c(NC(=O)COC(=O)/C=C/c2ccco2)c1 | 0 | 0 | 22 | - | 23 | 0 | 0 | 0 | 0
COC(=O)c1ccc2nc(-c3ccc(C)cc3)c(Cc3ccccc3)n2c1 | 0 | - | 13.6 | - | 0 | 0 | 0 | 0 | 0
O=C(/C=C/c1ccc(F)cc1)N1CCCN(C(=O)/C=C/c2ccc(F)cc2)CC1 | 0 | 0 | 25.2 | 0 | 0 | 0 | 0 | 0 | 0
CCOC(=O)COc1ccccc1/C=C1/NC(=O)NC1=O | 0 | 0 | 0 | 0 | 0 | 0 | - | - | -
CCOc1cccc(=O)c2c(C)n(C)c(C)c12 | 0 | 0 | 14 | 0 | 0 | 0 | 0 | 0 | 0
O=C(NCc1ccccc1)[C@@H]1CCCN1C(=O)[C@H]1CCCN1C(=O)c1ccccc1F | 0 | - | 0 | - | 0 | 0 | - | - | -
CCCCN1CC(N2CCCC2)CS1(=O)=O (stereo not drawn) | 0 | - | 0 | - | 0 | 0 | - | - | -
Cn1cc(Br)c(NS(=O)(=O)c2ccc(Cl)s2)n1 | 0 | 0 | 25 | 0 | 0 | 0 | 0 | 0 | 0
